{"source": "ChEMBL document CHEMBL1125317", "about": "“3-Hydroxy-3-methylglutaryl-coenzyme A reductase inhibitors. 9. The synthesis and biological evaluation of novel simvastatin analogs” (J Med Chem, 1992)", "key": {"[1]": {"test_system": "Canis familiaris", "assay": "Compound tested […] for % change of plasma cholesterol in cholestyramine-primed dogs after oral administration at 4 mg/kg", "type": "functional, Canis lupus familiaris"}, "[2]": {"test_system": "Rattus norvegicus", "assay": "[…] acute inhibition of [14C]cholesterol synthesis in the rat post peroral administration of the test compound at 0.45 mg/kg", "type": "functional", "settings": "route oral", "method_in_brief": "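Rats given a single oral dose of 0.45 mg/kg; [14C]acetate incorporation into cholesterol measured 1 h after dosing as index of acute cholesterol synthesis inhibition.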"}, "[3]": {"target": "T1, 3-hydroxy-3-methylglutaryl-coenzyme A reductase (Homo sapiens, UniProt P04035)", "T1 sequence (P04035 whole entry)": "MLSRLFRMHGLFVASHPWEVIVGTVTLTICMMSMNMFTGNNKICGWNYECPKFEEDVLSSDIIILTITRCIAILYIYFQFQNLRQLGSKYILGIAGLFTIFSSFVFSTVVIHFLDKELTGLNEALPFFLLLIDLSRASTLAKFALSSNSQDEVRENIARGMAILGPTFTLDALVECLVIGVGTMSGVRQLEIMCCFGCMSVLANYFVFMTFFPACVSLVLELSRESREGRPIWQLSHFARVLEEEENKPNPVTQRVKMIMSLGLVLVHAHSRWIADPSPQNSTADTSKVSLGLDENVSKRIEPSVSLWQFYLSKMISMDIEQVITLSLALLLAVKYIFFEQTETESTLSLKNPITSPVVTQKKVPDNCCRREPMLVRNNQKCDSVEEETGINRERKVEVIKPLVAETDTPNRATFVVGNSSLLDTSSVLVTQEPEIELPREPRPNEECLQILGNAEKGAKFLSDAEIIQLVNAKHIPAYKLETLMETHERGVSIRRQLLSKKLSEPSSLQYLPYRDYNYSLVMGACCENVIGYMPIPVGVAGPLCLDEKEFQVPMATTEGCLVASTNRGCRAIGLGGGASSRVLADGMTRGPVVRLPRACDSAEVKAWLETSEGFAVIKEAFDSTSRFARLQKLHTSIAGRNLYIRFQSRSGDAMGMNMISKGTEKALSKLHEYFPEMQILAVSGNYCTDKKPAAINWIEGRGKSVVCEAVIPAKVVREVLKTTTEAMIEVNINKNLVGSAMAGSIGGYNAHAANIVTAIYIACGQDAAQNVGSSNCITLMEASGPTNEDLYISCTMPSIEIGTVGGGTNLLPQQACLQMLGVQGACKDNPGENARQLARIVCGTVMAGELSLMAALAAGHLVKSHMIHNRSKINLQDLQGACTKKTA", "assay": "The compound was tested in vitro for inhibitory activity against HMG-CoA reductase"}}}
{"smiles": "CCC(C)(C)C(=O)O[C@@H]1C2C(=C[C@H](C)[C@H]1[C@H](C)O)C=C[C@H](C)[C@@H]2CC[C@@H]1C[C@@H](O)CC(=O)O1", "note": "(some centres undefined)", "values": [{"measurement": "Change", "setting": "[1]", "value": -32, "unit": "%"}, {"measurement": "Change", "setting": "[2]", "value": -28, "unit": "%"}]}
{"smiles": "CCC(C)(C)C(=O)O[C@H]1C[C@@H](C)C=C2C=C[C@H](C)[C@H](CC[C@@H]3C[C@@H](O)CC(=O)O3)C21", "note": "(some centres undefined)", "values": [{"measurement": "Change", "setting": "[1]", "value": -60, "unit": "%"}, {"measurement": "Change", "setting": "[2]", "value": -65, "unit": "%"}]}
{"smiles": "CCC(C)(C)C(=O)O[C@@H]1C2C(=C[C@H](C)[C@H]1[C@@H](O)c1ccccc1)C=C[C@H](C)[C@@H]2CC[C@@H]1C[C@@H](O)CC(=O)O1", "note": "(some centres undefined)", "values": [{"measurement": "Change", "setting": "[1]", "value": -31, "unit": "%"}, {"measurement": "Change", "setting": "[2]", "value": -25, "unit": "%"}]}
{"smiles": "CCC(C)(C)C(=O)O[C@@H]1C2C(=C[C@H](C)[C@H]1CO)C=C[C@H](C)[C@@H]2CC[C@@H]1C[C@@H](O)CC(=O)O1", "note": "(some centres undefined)", "values": [{"measurement": "Change", "setting": "[1]", "value": 0, "unit": "%"}, {"measurement": "Change", "setting": "[2]", "value": -69, "unit": "%"}, {"measurement": "IC50", "setting": "[3]", "value": 10.8, "unit": "nM"}]}
{"smiles": "CCC(C)(C)C(=O)O[C@@H]1C2C(=C[C@H](C)[C@@H]1O)C=C[C@H](C)[C@@H]2CC[C@@H]1C[C@@H](O)CC(=O)O1", "note": "(some centres undefined)", "values": [{"measurement": "Change", "setting": "[1]", "value": -36, "unit": "%"}, {"measurement": "Change", "setting": "[2]", "value": -45, "unit": "%"}]}
{"smiles": "CC[C@H](C)C(=O)O[C@H]1C[C@@H](C)C=C2C=C[C@H](C)[C@H](CC[C@@H]3C[C@@H](O)CC(=O)O3)C21", "note": "(some centres undefined)", "values": [{"measurement": "Change", "setting": "[1]", "value": -42, "unit": "%"}, {"measurement": "Change", "setting": "[2]", "value": -55, "unit": "%"}]}
{"smiles": "CC[C@H](C)C(=O)O[C@H]1CCC=C2C=C[C@H](C)[C@H](CC[C@@H]3C[C@@H](O)CC(=O)O3)[C@H]21", "note": "[MEVASTATIN]", "values": [{"measurement": "IC50", "setting": "[3]", "value": 28.4, "unit": "nM"}]}
